In ChEMBL document CHEMBL4680154, “The optimization of xanthine derivatives leading to HBK001 hydrochloride as a potent dual ligand targeting DPP-IV and GPR119” (Eur J Med Chem, 2020):

What was measured:
[1] = Oral bioavailability in Sprague-Dawley rat at 30 mg/kg; format: ADME, organism-based; details: in vivo
Method in brief: (§1)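 Male SD rats (180–200 g), three per route, dosed as free base content. Oral formulation in 0.5% carboxymethyl cellulose; intravenous formulation in normal saline. Sampling at 5, 15, 30 min and 1, 1.5, 2, 4, 6, 8, 12, 24 h; plasma kept at -80 °C. Non-compartmental parameters; F = (AUCpo×dose iv)/(AUCiv×dose po).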

[2] = Elimination half-life in Sprague-Dawley rat plasma at 30 mg/kg, po measured up to 24 hrs; format: ADME, organism-based; details: read-out: beta t1/2 (converted); method in brief: as §1
[3] = target: Voltage-gated inwardly rectifying potassium channel KCNH2 (Homo sapiens, UniProt Q12809); experiment: Inhibition of human ERG expressed in CHO cells by manual patch clamp assay; format: cell-based
Method in brief: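 CHO cells stably expressing hERG, cultured at least 24 h, then recorded by whole-cell voltage-clamp patch clamp.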

[4] = Plasma protein binding in human at 5 uM after 5 hrs by LC-MS/MS based equilibrium dialysis method; format: ADME, cell-free; details: read-out: PPB (converted)
Method in brief: (§2)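 Equilibrium dialysis: compound spiked at 5 μM (1% DMSO) into pre-warmed 37 °C plasma, dialysed against phosphate buffer (1% DMSO) for 5 h at 37 °C with shaking at 100 rpm. Both compartments analysed by LC-MS/MS.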

[5] = AUC(0 to t) in Sprague-Dawley rat plasma at 30 mg/kg, po measured up to 24 hrs; format: ADME, organism-based; design: route oral, dose 30 mg/kg, time <=24; method in brief: as §1
[6] = Tmax in Sprague-Dawley rat plasma at 30 mg/kg, po measured up to 24 hrs; format: ADME, organism-based; method in brief: as §1
[7] = Acute toxicity in po dosed ICR mouse assessed as animal survival administered as single dose and observed for 7 days; format: organism-based; details: in vivo, time 7 day
Method in brief: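 Female ICR mice (18 to 21 g), ten animals, given one oral dose of 1.5 g/kg. The number surviving was recorded after 7 days of observation.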

[8] = Metabolic stability in mouse liver microsomes assessed as parent compound remaining at 10 micromol/L measured after 30 mins in presence of NADPH generating system by LC-MS/MS analysis; format: ADME, Microsome; details: dose 10 µmol/L, read-out: Stabilty
Method in brief: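 Mouse liver microsomes (0.5 mg/mL protein), compound at 10 μmol/L, in Tris-HCl with an NADPH-generating system that starts the reaction. Incubated in duplicate at 37 °C for 30 min; stopped with ice-cold acetonitrile containing internal standard. Supernatant analysed by LC-MS/MS; remaining amount normalised to time zero. Inactivated microsomes served as negative control.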

[9] = Mean residence time (0 to infinity) in Sprague-Dawley rat at 3 mg/kg, iv measured up to 24 hrs; format: ADME, organism-based; details: in vivo; method in brief: as §1
[10] = Cmax in Sprague-Dawley rat plasma at 30 mg/kg, po measured up to 24 hrs; format: ADME, organism-based; design: route oral, dose 30 mg/kg, time <=24; method in brief: as §1
[11] = AUC(0 to infinity) in Sprague-Dawley rat plasma at 30 mg/kg, po measured up to 24 hrs; format: ADME, organism-based; design: route oral, dose 30 mg/kg, time <=24; method in brief: as §1
[12] = AUC(0 to t) in Sprague-Dawley rat plasma at 3 mg/kg, iv measured up to 24 hrs; format: ADME, organism-based; design: route intravenous, dose 3 mg/kg, time <=24; method in brief: as §1
[13] = test system: Vero; experiment: Cytotoxicity against African green monkey Vero cells incubated for 48 hrs by MTT assay; details: Chlorocebus sabaeus
[14] = Plasma protein binding in rat at 5 uM after 5 hrs by LC-MS/MS based equilibrium dialysis method; format: ADME, cell-free; details: read-out: PPB (converted); method in brief: as §2
[15] = Plasma protein binding in monkey at 5 uM after 5 hrs by LC-MS/MS based equilibrium dialysis method; format: ADME, cell-free, Macaca mulatta; details: rhesus monkey, read-out: PPB (converted); method in brief: as §2
[16] = Apparent permeability in human Caco-2 cells at 50 uM after 1 hr by UPLC analysis; format: ADME, cell-based
Method in brief: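 Caco-2 cells grown 21 days on Transwell inserts (0.4 µm pores) into monolayers with TEER above 500 Ω×cm² before and after transport. Compound at 50 µM added apically, 1 h at 37 °C. Transported compound quantified by UPLC; Papp = (dQ/dt)/(C0×A).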

[17] = Cmax in Sprague-Dawley rat plasma at 3 mg/kg, iv measured up to 24 hrs; format: ADME, organism-based; design: route intravenous, dose 3 mg/kg, time <=24; method in brief: as §1
[18] = Mean residence time (0 to infinity) in Sprague-Dawley rat at 30 mg/kg, po measured up to 24 hrs; format: ADME, organism-based; details: in vivo; method in brief: as §1
[19] = Elimination half-life in Sprague-Dawley rat plasma at 3 mg/kg, iv measured up to 24 hrs; format: ADME, organism-based; details: read-out: beta t1/2 (converted); method in brief: as §1
[20] = Plasma protein binding in dog at 5 uM after 5 hrs by LC-MS/MS based equilibrium dialysis method; format: ADME, cell-free, Canis lupus familiaris; details: read-out: PPB (converted); method in brief: as §2
[21] = Genotoxicity in Salmonella typhimurium TA100 incubated for 48 to 72 hrs by mini-Ames test; format: toxicity; details: salmonella enterica subsp. enterica serovar typhimurium; time 48-72 hrs
Method in brief: (§3)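 Mini-Ames test with Salmonella typhimurium TA98 and TA100, with 10% S9 mix or PBS, in top agar poured onto minimal agar in 6-well plates. Up to 1000 μg/well; DMSO solvent control. Incubated 37 °C for 48–72 h; revertants counted manually. Called positive at a dose-related increase of at least 2-fold over the solvent control.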

[22] = Genotoxicity in Salmonella typhimurium TA98 incubated for 48 to 72 hrs by mini-Ames test; format: toxicity; details: salmonella enterica subsp. enterica serovar typhimurium; time 48-72 hrs; method in brief: as §3
[23] = Plasma protein binding in mouse at 5 uM after 5 hrs by LC-MS/MS based equilibrium dialysis method; format: ADME, cell-free; details: read-out: PPB (converted); method in brief: as §2
[24] = AUC(0 to infinity) in Sprague-Dawley rat plasma at 3 mg/kg, iv measured up to 24 hrs; format: ADME, organism-based; design: route intravenous, dose 3 mg/kg, time <=24; method in brief: as §1

Chain of Voltage-gated inwardly rectifying potassium channel KCNH2 (Q12809 whole entry): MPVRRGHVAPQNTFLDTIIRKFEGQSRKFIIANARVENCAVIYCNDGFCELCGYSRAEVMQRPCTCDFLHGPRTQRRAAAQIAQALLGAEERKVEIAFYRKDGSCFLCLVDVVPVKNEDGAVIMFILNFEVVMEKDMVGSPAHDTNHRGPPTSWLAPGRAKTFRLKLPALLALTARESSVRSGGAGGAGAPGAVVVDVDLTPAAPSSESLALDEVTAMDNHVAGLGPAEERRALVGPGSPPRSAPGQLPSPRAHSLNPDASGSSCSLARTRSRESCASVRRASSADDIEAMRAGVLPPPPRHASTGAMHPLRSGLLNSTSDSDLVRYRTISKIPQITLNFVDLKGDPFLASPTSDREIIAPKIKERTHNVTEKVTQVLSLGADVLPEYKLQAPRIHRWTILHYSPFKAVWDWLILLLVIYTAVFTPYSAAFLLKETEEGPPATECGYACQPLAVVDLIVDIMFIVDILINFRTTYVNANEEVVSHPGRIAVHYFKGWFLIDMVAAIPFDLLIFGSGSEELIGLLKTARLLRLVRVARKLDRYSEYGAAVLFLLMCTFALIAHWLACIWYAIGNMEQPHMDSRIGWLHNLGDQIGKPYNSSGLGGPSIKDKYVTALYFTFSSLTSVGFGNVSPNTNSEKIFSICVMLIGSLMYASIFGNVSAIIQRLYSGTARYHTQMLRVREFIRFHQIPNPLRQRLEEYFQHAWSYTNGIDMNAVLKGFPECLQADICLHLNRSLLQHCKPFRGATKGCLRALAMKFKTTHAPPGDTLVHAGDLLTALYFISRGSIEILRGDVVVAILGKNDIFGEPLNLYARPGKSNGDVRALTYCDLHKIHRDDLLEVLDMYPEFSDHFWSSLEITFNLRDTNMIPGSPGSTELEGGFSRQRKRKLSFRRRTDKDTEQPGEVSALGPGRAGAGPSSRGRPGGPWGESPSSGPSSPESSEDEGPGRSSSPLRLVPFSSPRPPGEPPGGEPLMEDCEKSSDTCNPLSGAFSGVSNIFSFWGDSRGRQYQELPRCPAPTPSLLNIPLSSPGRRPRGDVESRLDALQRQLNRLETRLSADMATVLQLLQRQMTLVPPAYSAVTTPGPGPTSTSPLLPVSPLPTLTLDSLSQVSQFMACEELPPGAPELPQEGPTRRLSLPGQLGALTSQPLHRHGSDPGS

Question: Which results are given for `CC#CCn1c(N2CCC[C@@H](N)C2)nc2c1c(=O)n(CCCN1CCN(c3nc(-c4ccccc4)no3)CC1)c(=O)n2C.Cl`?
Answer: bioavailability [1]: 42.4%; half-life [2]: 1.08 h; IC50 [3]: 4.9 µM; fraction unbound at 5 h, 5 µM [4]: 0.028; AUC(0-t) at 24 h [5]: 623 ng·h/mL; Tmax [6]: 1.33 h; LD50 at 168 h [7]: > 1500 mg/kg; remaining at 0.5 h, 10 µM [8]: 49.3%; MRT inf [9]: 0.73 h; Cmax [10]: 226 ng/mL; AUC(0-inf) [11]: 656 ng·h/mL; AUC(0-t) at 24 h [12]: 147 ng·h/mL; IC50 [13]: > 64 µg/mL; fraction unbound at 5 h, 5 µM [14]: 0.039; fraction unbound at 5 h, 5 µM [15]: 0.04; Papp at 1 h, 50 µM [16]: 19.1 ×10⁻⁶ cm/s; Cmax [17]: 416 ng/mL; MRT inf [18]: 2.22 h; half-life [19]: 0.63 h; fraction unbound at 5 h, 5 µM [20]: 0.037; Activity [21]: Non-Toxic; Activity [22]: Non-Toxic; fraction unbound at 5 h, 5 µM [23]: 0.015; AUC(0-inf) [24]: 167 ng·h/mL
